Converted amounts (≈) assume the structure as drawn. The source made the active and inactive calls. No cut-off for these calls is given here.
Legend:
[1] = Octanol-water intrinsic distribution co-efficient, log D of the compound at 100 uM at pH 7.4 after 16 to 22 hrs by CAMDIS assay; assay type: physicochemical
Method in brief: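 Distribution between octanol and aqueous buffer at pH 7.4, CAMDIS carrier-mediated system.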

[2] = Solubility of the compound at pH 6.5 by LYSA; assay type: physicochemical; details: buffer
Method in brief: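 Lyophilisation solubility assay at pH 6.5.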

Rhodesain = Rhodesain (Trypanosoma brucei rhodesiense, UniProt Q95PM0); assay: Inhibition of Trypanosoma brucei rhodesiense rhodesain using Cbz-Phe-Arg-AMC as substrate by fluorimetric method
Rhodesain, sequence (Q95PM0 whole entry): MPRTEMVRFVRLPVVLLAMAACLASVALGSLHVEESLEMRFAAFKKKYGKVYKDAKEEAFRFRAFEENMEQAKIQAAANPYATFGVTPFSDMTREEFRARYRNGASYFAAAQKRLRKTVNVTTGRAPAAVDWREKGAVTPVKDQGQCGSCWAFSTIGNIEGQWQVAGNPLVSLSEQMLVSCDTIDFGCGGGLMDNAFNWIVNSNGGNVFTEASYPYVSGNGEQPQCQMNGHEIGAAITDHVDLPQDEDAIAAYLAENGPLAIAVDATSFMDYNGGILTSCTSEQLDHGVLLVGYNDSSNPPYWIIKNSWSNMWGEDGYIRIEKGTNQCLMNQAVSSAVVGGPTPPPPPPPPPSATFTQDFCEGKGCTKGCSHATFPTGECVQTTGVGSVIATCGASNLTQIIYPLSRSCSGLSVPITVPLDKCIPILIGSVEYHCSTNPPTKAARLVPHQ
Method in brief: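 Fluorescence-based protease assay. IC50 was converted to Ki by the Cheng-Prusoff equation. Values are the average of two measurements, each run in duplicate.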

Procathepsin L = Procathepsin L (Homo sapiens, UniProt P07711); assay: Inhibition of human CatL using Cbz-Phe-Arg-AMC as substrate measured over 30 mins by fluorimetric method
Procathepsin L, sequence (P07711 whole entry): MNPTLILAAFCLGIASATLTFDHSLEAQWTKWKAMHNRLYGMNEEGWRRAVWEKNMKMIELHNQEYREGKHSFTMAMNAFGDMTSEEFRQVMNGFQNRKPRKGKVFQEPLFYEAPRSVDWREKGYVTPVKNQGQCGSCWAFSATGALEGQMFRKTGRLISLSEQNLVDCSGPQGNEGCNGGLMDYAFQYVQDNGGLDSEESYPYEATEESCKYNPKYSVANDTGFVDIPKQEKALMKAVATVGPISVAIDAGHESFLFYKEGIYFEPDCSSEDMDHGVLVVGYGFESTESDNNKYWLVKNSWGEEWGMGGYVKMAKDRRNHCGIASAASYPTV

[3] = Effective permeability of the compound after 15 hrs by PAMPA; assay type: physicochemical; details: read-out: Peff
Cytochrome P450 3A4 = Cytochrome P450 3A4 (Homo sapiens, UniProt P08684); assay: Inhibition of CYP3A4 in human liver microsomes using DBF as substrate by fluorescence assay; assay type: ADME
Cytochrome P450 3A4, sequence (P08684 whole entry): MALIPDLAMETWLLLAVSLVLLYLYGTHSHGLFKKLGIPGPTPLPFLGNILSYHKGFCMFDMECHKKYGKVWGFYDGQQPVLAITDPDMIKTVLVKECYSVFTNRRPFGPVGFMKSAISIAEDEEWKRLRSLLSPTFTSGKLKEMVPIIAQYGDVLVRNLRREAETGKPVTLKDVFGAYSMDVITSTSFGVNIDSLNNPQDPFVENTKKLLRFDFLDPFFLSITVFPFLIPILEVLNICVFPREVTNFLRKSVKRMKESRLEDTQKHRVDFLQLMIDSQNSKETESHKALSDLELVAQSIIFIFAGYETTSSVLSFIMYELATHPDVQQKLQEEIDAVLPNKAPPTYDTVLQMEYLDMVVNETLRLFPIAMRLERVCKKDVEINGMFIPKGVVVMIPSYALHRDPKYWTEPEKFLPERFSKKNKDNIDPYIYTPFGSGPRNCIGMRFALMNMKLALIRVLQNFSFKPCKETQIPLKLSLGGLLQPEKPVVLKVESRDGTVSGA

Cytochrome P450 2D6 = Cytochrome P450 2D6 (Homo sapiens, UniProt P10635); assay: Inhibition of CYP2D6 in human liver microsomes using AMMC as substrate by fluorescence assay; assay type: ADME
Cytochrome P450 2D6, sequence (P10635 whole entry): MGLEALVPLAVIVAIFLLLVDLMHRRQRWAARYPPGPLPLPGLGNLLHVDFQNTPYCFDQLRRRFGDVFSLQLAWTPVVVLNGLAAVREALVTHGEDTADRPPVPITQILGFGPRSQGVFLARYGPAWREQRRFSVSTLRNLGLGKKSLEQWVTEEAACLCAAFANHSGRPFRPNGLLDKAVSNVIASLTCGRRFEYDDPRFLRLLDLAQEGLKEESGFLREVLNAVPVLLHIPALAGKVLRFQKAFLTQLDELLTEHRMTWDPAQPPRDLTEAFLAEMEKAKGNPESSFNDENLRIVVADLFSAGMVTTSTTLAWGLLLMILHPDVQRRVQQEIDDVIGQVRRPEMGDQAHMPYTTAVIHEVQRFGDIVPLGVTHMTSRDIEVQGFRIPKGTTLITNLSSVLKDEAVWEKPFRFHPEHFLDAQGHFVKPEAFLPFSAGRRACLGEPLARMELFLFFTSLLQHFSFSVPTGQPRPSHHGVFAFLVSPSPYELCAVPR

Cytochrome P450 2C9 = Cytochrome P450 2C9 (Homo sapiens, UniProt P11712); assay: Inhibition of CYP2C9 in human liver microsomes using MFC as substrate by fluorescence assay
Cytochrome P450 2C9, sequence (P11712 whole entry): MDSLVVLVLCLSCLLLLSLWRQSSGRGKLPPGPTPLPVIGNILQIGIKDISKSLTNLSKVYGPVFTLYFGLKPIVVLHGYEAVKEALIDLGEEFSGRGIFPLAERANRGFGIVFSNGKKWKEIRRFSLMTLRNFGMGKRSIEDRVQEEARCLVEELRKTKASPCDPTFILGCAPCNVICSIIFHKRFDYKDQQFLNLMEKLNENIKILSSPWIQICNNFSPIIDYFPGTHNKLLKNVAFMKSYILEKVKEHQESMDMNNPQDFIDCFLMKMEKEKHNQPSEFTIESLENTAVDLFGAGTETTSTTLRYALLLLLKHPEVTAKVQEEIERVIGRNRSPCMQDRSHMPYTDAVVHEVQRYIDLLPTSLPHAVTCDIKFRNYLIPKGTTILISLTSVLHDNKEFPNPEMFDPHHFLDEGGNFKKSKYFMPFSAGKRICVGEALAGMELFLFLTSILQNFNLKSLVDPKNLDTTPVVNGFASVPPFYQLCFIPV

[4] = Half life in C57BL/6J mouse administered via iv as bolus dose by LC-MS/MS analysis; assay type: ADME, organism-based; details: in vivo
Method in brief: (§1)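 Male adult C57BL/6J mice, single i.v. bolus in N-methylpyrrolidinone/40% aqueous hydroxypropyl-γ-cyclodextrin (30/70); blood at 5, 15, 30 min, 1, 2, 4, 8 h; plasma by centrifugation, stored −20 °C; LC–MS/MS; non-compartmental analysis.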

[5] = Clearance in C57BL/6J mouse administered via iv as bolus dose by LC-MS/MS analysis; assay type: ADME, organism-based; details: in vivo; method in brief: as §1
[6] = Volume of distribution at steady state in C57BL/6J mouse administered via iv as bolus dose by LC-MS/MS analysis; assay type: ADME, organism-based; details: in vivo, read-out: Vdss; method in brief: as §1
[7] = Ratio of drug level in brain to plasma in C57BL/6J mouse administered via iv as bolus dose by LC-MS/MS analysis
MDR1 = assay: Efflux ratio of permeability across pig LLC-PK1 cells expressing human MDR1 at 1 uM after 3.5 hrs by LC-MS/MS analysis; assay type: ADME, cell-based, Sus scrofa
Method in brief: (§2)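 Porcine kidney LLC-PK1 cells stably transfected with human ABCB1 (MDR1) or mouse Abcb1a (Mdr1a). Cells were grown with 10% FCS and 100 ng/mL colchicine and seeded on permeable inserts, then assayed on day 4. Compound was added at 1 μM to the apical or basolateral side, and transport was run in both directions in triplicate at 37 °C, 5% CO2. Donor and receiver were sampled at 3.5 h and quantified by LC–MS/MS. Lucifer yellow was used as the monolayer tightness control.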

Mdr1a = assay: Efflux ratio of permeability across pig LLC-PK1 cells expressing mouse Mdr1a at 1 uM after 3.5 hrs by LC-MS/MS analysis; assay type: ADME, cell-based, Sus scrofa; method in brief: as §2
[8] = tested on: Trypanosoma brucei rhodesiense; assay: Antitrypanosomal activity against bloodstream form of Trypanosoma brucei rhodesiense STIB 900 infected in NMRI mouse assessed as reduction of parasitemia at 25 mg/kg, ip bid administered for 4 consecutive days starting 3 days post infection measured 24 hrs post last dose; assay type: functional, organism-based
Method in brief: (§3)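 Mice infected with T. b. rhodesiense STIB900 (acute model); dosing from day 3 post-infection on four consecutive days, 25 mg kg⁻¹ i.p. twice daily, 0.1 mL/10 g; three infected-untreated controls; parasitaemia monitored by tail-snip blood smears twice weekly for two weeks, then weekly to day 60; relapse day recorded post-infection.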

[9] = Plasma concentration in rat at 3 mg/kg administered via infusion over 30 mins; assay type: ADME, organism-based; details: iv
Method in brief: (§4)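 Rats given 3 mg kg⁻¹ by infusion over 30 min, then sacrificed; plasma, brain and CSF concentrations measured; ratios to plasma derived; average of three independent measurements.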

[10] = Drug uptake in rat brain at 3 mg/kg administered via infusion over 30 mins; assay type: ADME, organism-based; details: iv, read-out: Drug uptake; method in brief: as §4
[11] = Drug uptake in rat cerebrospinal fluid at 3 mg/kg administered via infusion over 30 mins; assay type: ADME, organism-based; details: iv, read-out: Drug uptake; method in brief: as §4
[12] = Ratio of drug level in rat brain to plasma at 3 mg/kg administered via infusion over 30 mins; details: iv
[13] = Ratio of drug level in rat CSF to plasma at 3 mg/kg administered via infusion over 30 mins; details: iv
[14] = tested on: Trypanosoma brucei rhodesiense; assay: Antitrypanosomal activity against bloodstream form of Trypanosoma brucei rhodesiense STIB 900 assessed as parasite growth inhibition incubated for 24 to 48 hrs followed by 72 hrs recovery by Alamar blue assay; assay type: functional
[15] = tested on: Trypanosoma brucei rhodesiense; assay: Antitrypanosomal activity against bloodstream form of Trypanosoma brucei rhodesiense STIB 900 infected in NMRI mouse assessed as days required to prevent relapse of trypanosome at 25 mg/kg, ip bid administered for 4 consecutive days starting 3 days post infection; assay type: functional; method in brief: as §3
[16] = tested on: Trypanosoma brucei rhodesiense; assay: Antitrypanosomal activity against bloodstream form of Trypanosoma brucei rhodesiense STIB 900 infected in NMRI mouse assessed as mouse survival at 25 mg/kg, ip bid administered for 4 consecutive days starting 3 days post infection (reference value: 13 days); assay type: functional
Method in brief: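 T. b. rhodesiense STIB900 acute mouse infection model. Dosing was 25 mg/kg i.p. twice daily for 4 consecutive days, starting 3 days post-infection, at 0.1 mL/10 g. Three infected mice served as untreated controls without vehicle. Parasitaemia was followed by tail-blood smears twice weekly for two weeks, then weekly to day 60. Relapse day and mean survival days were recorded.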

[17] = Drug uptake in bloodstream form of Trypanosoma brucei rhodesiense STIB 900 infected NMRI mouse blood at 25 mg/kg, ip bid administered for 4 consecutive days starting 3 days post infection measured at 1 hr post last dose; assay type: ADME, organism-based; details: read-out: Drug uptake
[18] = Drug uptake in bloodstream form of Trypanosoma brucei rhodesiense STIB 900 infected NMRI mouse blood at 25 mg/kg, ip bid administered for 4 consecutive days starting 3 days post infection measured at 4 hrs post last dose; assay type: ADME, organism-based; details: read-out: Drug uptake
[19] = Drug uptake in bloodstream form of Trypanosoma brucei rhodesiense STIB 900 infected NMRI mouse blood at 25 mg/kg, ip bid administered for 4 consecutive days starting 3 days post infection measured at 16 hrs post last dose; assay type: ADME, organism-based; details: read-out: Drug uptake
[20] = tested on: Trypanosoma brucei brucei; assay: Antitrypanosomal activity against Trypanosoma brucei brucei TC 221 assessed as parasite growth inhibition after 72 hrs by Alamar blue assay; assay type: functional; details: TC 221, 72 h
Cathepsin B = Cathepsin B (Homo sapiens, UniProt P07858); assay: Inhibition of human cathepsin B
Cathepsin K = molecular target: T1, Cathepsin K (Homo sapiens, UniProt P43235); assay: Inhibition of human cathepsin K
T1 sequence (P43235 whole entry): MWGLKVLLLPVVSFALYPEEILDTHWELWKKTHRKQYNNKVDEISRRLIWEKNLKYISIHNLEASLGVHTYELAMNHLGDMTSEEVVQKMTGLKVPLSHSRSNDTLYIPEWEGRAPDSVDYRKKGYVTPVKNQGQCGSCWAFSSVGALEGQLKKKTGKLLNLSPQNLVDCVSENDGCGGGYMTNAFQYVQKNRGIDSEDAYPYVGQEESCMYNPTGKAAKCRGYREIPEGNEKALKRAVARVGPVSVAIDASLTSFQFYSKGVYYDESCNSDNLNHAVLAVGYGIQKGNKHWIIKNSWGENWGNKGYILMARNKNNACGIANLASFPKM

Cathepsin S = Cathepsin S (Homo sapiens, UniProt P25774); assay: Inhibition of human cathepsin S
Cathepsin S, sequence (P25774 whole entry): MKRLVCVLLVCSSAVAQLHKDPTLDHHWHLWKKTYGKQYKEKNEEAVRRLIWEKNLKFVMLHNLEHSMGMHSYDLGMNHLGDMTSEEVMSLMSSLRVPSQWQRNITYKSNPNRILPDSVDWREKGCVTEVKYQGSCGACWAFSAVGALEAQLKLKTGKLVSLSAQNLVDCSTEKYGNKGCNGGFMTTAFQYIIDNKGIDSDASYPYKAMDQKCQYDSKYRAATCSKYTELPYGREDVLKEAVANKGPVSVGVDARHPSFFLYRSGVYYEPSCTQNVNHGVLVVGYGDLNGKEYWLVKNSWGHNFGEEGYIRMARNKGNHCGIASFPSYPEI

Cathepsin L2 = molecular target: T2, Cathepsin L2 (Homo sapiens, UniProt O60911); assay: Inhibition of human cathepsin V
T2 sequence (O60911 whole entry): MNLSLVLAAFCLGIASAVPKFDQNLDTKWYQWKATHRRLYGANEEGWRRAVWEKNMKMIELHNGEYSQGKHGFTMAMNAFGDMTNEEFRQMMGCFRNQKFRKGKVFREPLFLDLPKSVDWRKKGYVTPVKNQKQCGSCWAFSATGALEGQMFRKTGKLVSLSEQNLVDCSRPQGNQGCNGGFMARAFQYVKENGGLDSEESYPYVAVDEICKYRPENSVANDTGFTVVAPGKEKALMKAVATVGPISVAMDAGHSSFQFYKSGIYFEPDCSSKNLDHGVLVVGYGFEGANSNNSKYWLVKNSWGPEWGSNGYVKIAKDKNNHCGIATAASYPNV

N#CC1(NC(=O)[C@@H]2Cc3ccc(c(Cl)c3)OCCCCOc3cc(C(F)(F)F)ccc3C(=O)N2)CC1
logD at 100 µM [1]: 3.7 | solubility [2]: 12 µg/mL (≈ 23 µM) | Ki (Rhodesain): 11 nM | Ki (Procathepsin L): 10 nM | Papp at 15 h [3]: 0.4 ×10⁻⁶ cm/s | IC50 (Cytochrome P450 3A4): 43000 nM | IC50 (Cytochrome P450 2D6): 11000 nM | IC50 (Cytochrome P450 2C9): 16000 nM | half-life [4]: 2.7 h | clearance [5]: 79 mL/min/kg | Vd [6]: 7.2 L/kg | Kp [7]: < 0.5 | efflux ratio at 3.5 h, 1 µM (MDR1): 26 | efflux ratio at 3.5 h, 1 µM (Mdr1a): 53 | Activity [8]: Active | concentration at 0.5 h [9]: 404 ng/mL | concentration at 0.5 h [10]: 256 ng/g | concentration at 0.5 h [11]: 2.3 ng/mL | Kp at 0.5 h [12]: 0.7 | Kp at 0.5 h [13]: 0.006 | IC50 [14]: 10 nM | Time [15]: 10.2 days | Survival [16]: 16.3 days | concentration at 1 h [17]: 237 ng/mL | concentration at 4 h [18]: 15.1 ng/mL | concentration at 16 h [19]: 4.8 ng/mL | IC50 [20]: 4 nM | IC50 (Cathepsin B): 9000 nM | IC50 (Cathepsin K): ≥ 25000 nM | IC50 (Cathepsin S): 2700 nM | IC50 (Cathepsin L2): 1040 nM

Reference: ChEMBL document CHEMBL4043299, “Repurposing a Library of Human Cathepsin L Ligands: Identification of Macrocyclic Lactams as Potent Rhodesain and Trypanosoma brucei Inhibitors” (J Med Chem, 2018)
